Measured values taken from ChEMBL document CHEMBL1909618, “Non-steroidal dissociated glucocorticoid agonists: indoles as A-ring mimetics and function-regulating pharmacophores” (Bioorg Med Chem Lett, 2011).

Legend:
[1] = target: T1, Glucocorticoid receptor (Homo sapiens) (UniProt P04150); test: Agonist activity at glucocorticoid receptor in HFF assessed as inhibition of IL1-induced IL-6 production after 18 to 24 hrs relative to Dexamethasone; assay type: functional
T1 sequence (whole entry): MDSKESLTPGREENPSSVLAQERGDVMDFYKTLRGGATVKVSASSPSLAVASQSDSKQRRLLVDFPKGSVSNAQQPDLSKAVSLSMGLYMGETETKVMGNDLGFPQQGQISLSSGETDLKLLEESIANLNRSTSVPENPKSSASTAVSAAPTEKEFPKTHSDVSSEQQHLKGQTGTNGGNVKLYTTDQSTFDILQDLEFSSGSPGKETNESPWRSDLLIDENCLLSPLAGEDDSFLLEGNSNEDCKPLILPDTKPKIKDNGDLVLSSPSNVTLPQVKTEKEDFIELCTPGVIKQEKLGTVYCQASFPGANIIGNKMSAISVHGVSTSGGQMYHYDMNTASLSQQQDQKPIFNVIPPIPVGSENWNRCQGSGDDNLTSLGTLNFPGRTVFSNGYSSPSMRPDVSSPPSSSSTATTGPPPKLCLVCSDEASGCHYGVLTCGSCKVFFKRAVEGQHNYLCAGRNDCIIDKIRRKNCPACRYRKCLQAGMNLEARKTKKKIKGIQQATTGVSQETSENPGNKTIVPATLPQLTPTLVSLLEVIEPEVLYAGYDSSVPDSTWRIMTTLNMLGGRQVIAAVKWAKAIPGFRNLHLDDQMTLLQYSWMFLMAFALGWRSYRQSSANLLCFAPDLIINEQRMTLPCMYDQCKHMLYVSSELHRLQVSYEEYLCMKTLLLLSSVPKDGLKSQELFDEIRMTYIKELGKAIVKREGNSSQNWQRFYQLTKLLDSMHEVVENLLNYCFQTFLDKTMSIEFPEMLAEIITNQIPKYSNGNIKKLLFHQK
In short: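 Human foreskin fibroblasts stimulated with IL-1 (1 ng/mL) in the presence of test compound, incubated at 37 °C for 18–24 h. IL-6 in the culture medium was quantified by electrochemiluminescence, DELFIA or ELISA. IC50 and % maximal efficacy were reported.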

Glucocorticoid receptor [2] = target: T2, Glucocorticoid receptor (Homo sapiens, UniProt P04150); test: Transactivation activity of glucocorticoid receptor in HFF assessed as induction of aromatase activity by measuring beta-estradiol activity after 18 to 24 hrs by ELISA
T2 sequence (P04150 whole entry): T1 sequence (whole entry)

[3] = target: T1, Glucocorticoid receptor (Homo sapiens); test: Transactivation activity of glucocorticoid receptor in HFF assessed as induction of aromatase activity by measuring beta-estradiol activity after 18 to 24 hrs by ELISA relative to Dexamethasone
Glucocorticoid receptor [4] = target: T2, Glucocorticoid receptor; test: Displacement of tetramethylrhodamine-labeled Dexamethasone from human recombinant glucocorticoid receptor expressed in baculovirus infected insect cells by fluorescence polarization assay
Progesterone receptor = target: T3, Progesterone receptor (Homo sapiens, UniProt P06401); test: Displacement of tetramethylrhodamine-labeled RU-486 from human recombinant progesterone receptor expressed in baculovirus infected insect cells by fluorescence polarization assay
T3 sequence (P06401 whole entry): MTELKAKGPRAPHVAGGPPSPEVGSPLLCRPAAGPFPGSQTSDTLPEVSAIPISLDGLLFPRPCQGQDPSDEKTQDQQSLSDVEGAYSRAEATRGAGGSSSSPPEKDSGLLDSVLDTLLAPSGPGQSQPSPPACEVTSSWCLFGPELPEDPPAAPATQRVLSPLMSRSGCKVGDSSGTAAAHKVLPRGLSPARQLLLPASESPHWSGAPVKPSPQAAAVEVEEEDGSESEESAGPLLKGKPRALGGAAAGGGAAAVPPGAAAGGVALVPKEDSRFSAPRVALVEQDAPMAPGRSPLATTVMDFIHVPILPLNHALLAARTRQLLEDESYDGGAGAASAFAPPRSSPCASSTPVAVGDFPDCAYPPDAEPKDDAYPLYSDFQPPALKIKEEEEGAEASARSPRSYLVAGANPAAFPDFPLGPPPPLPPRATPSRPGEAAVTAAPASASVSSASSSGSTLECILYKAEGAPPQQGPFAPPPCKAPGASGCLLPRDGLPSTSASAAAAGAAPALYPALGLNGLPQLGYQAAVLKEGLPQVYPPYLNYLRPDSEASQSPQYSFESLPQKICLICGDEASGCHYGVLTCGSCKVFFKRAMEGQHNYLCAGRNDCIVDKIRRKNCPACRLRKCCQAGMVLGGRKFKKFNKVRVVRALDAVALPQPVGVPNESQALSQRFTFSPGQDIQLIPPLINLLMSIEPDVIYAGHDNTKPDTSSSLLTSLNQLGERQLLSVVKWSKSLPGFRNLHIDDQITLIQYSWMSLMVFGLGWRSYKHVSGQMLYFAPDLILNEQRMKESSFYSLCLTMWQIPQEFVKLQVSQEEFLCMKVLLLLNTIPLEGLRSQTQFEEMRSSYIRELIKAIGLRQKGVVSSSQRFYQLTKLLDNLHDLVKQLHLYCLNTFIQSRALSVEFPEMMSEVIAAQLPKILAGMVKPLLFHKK
In short: (§1)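 Fluorescence polarization competition assays with recombinant human receptors in lysates of baculovirus-infected insect cells. Reactions contained 1% DMSO and ran 1 h at room temperature.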

[5] = target: T4, Mineralocorticoid receptor (Homo sapiens, UniProt P08235); test: Displacement of tetramethylrhodamine-labeled Dexamethasone from human recombinant mineralocorticoid receptor expressed in baculovirus infected insect cells by fluorescence polarization assay; in short: as §1
T4 sequence (P08235 whole entry): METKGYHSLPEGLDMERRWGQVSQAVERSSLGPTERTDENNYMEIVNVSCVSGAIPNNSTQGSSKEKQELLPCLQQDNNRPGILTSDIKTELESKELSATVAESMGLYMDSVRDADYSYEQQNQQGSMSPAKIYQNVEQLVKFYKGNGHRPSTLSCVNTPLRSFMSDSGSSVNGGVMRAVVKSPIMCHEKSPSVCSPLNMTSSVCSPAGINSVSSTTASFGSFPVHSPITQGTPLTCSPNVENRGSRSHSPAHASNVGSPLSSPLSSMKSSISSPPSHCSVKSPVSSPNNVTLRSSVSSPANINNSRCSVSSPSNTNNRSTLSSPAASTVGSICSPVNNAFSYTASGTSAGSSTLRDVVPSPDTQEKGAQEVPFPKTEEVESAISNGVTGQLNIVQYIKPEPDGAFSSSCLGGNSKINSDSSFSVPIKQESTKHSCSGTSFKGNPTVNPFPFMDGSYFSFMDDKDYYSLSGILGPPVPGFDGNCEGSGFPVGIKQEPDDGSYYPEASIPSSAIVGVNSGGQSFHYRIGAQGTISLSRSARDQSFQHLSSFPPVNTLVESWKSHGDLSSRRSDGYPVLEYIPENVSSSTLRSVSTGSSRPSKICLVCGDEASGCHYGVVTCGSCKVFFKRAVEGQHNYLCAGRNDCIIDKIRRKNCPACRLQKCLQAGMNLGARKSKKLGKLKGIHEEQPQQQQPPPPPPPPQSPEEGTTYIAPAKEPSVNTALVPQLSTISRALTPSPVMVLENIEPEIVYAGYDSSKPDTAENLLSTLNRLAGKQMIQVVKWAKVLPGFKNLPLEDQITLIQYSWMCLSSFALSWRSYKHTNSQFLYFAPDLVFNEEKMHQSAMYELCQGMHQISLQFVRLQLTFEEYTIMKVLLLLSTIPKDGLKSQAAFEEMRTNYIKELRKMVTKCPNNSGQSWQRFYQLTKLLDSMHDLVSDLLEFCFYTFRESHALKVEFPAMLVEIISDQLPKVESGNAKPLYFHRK

Glucocorticoid receptor [6] = target: T2, Glucocorticoid receptor; test: Agonist activity at glucocorticoid receptor in HFF assessed as inhibition of IL1-induced IL-6 production after 18 to 24 hrs; assay type: functional

Row | SMILES | Efficacy [1] | EC50 (Glucocorticoid receptor [2]; read-out: EC50) | Efficacy [3] | IC50 (Glucocorticoid receptor [4]) | IC50 (Progesterone receptor) | IC50 [5] | IC50 (Glucocorticoid receptor [6]) | EC50 (Glucocorticoid receptor [2])
1 | COc1ccc(F)cc1C(C)(C)C[C@](O)(Cc1cc2ccccc2[nH]1)C(F)(F)F | 20% | > 2000 nM | 20% | > 2000 nM | 1200 nM | 1100 nM | > 2000 nM | 
2 | CC(C)(C[C@](O)(Cc1cc2ccc(C#N)cc2[nH]1)C(F)(F)F)c1cc(S(C)(=O)=O)cc2c1OCC2 |  |  |  | 405 nM | 1400 nM | 405 nM |  | 
3 | COc1ccc(F)cc1C(C)(C)CC(O)(Cc1cc2cccc(F)c2[nH]1)C(F)(F)F (racemic) | 75% | 473 nM | 89% | 15 nM | 930 nM | 435 nM | 36 nM | 
4 | COc1ccc(F)cc1C(C)(C)CC(O)(Cc1cc2cccc(C)c2[nH]1)C(F)(F)F (racemic) | 26% | > 2000 nM | 26% | 56 nM | 1450 nM | 1040 nM | > 2000 nM | 
5 | COc1ccc(F)cc1C(C)(C)CC(O)(Cc1cc2cccc(C(F)(F)F)c2[nH]1)C(F)(F)F (racemic) |  | > 2000 nM |  | 120 nM | 1750 nM | 1650 nM | > 2000 nM | 
6 | COc1ccc(F)cc1C(C)(C)CC(O)(Cc1cc2cccc(C#N)c2[nH]1)C(F)(F)F (racemic) | 30% | > 2000 nM |  | 27 nM | > 2000 nM | 1420 nM | > 2000 nM | 
7 | COc1ccc(F)cc1C(C)(C)CC(O)(Cc1cc2c(C)cccc2[nH]1)C(F)(F)F (racemic) | 91% | 9 nM | 110% | 30 nM | 350 nM | 415 nM | 6 nM | 
8 | COc1ccc(F)cc1C(C)(C)CC(O)(Cc1cc2c(C(F)(F)F)cccc2[nH]1)C(F)(F)F (racemic) | 70% |  | 30% | 160 nM | > 2000 nM | > 2000 nM | 290 nM | Not Active
9 | COc1ccc(F)cc1C(C)(C)CC(O)(Cc1cc2cc(F)ccc2[nH]1)C(F)(F)F (racemic) | 84% | 94 nM | 98% | 24 nM | 405 nM | 405 nM | 78 nM | 
10 | COc1ccc(F)cc1C(C)(C)CC(O)(Cc1cc2cc(C)ccc2[nH]1)C(F)(F)F (racemic) | 86% | 230 nM | 104% | 66 nM | 1800 nM | 1250 nM | 113 nM | 
11 | COc1ccc(F)cc1C(C)(C)CC(O)(Cc1cc2cc(C(F)(F)F)ccc2[nH]1)C(F)(F)F (racemic) | 77% | 640 nM | 65% | 290 nM | > 2000 nM | > 2000 nM | 191 nM | 
12 | COc1ccc(F)cc1C(C)(C)CC(O)(Cc1cc2ccc(F)cc2[nH]1)C(F)(F)F (racemic) | 94% | 33 nM | 84% | 30 nM | 265 nM | 350 nM | 29 nM | 
13 | COc1ccc(F)cc1C(C)(C)CC(O)(Cc1cc2ccc(C)cc2[nH]1)C(F)(F)F (racemic) | 60% | 976 nM | 70% | 38 nM | 1250 nM | 720 nM | 334 nM | 
14 | COc1ccc(F)cc1C(C)(C)CC(O)(Cc1cc2ccc(C(F)(F)F)cc2[nH]1)C(F)(F)F (racemic) |  | > 2000 nM |  | 77 nM | 1600 nM | 910 nM | > 2000 nM | 
15 | CC(C)(CC(O)(Cc1cc2ccccc2[nH]1)C(F)(F)F)c1cccc2c1OCC2 (racemic) | 83% | 311 nM | 103% | 19 nM | 225 nM | 400 nM | 10 nM | 
16 | CC(C)(CC(O)(Cc1cc2ccccc2[nH]1)C(F)(F)F)c1cc(F)cc2c1OCC2 (racemic) | 90% | 125 nM | 98% | 8 nM | 255 nM | 265 nM | 21 nM | 
17 | Cc1cc2c(c(C(C)(C)CC(O)(Cc3cc4ccccc4[nH]3)C(F)(F)F)c1)OCC2 (racemic) | 95% | 16 nM | 105% | 10 nM | 145 nM | 240 nM | 7 nM | 
18 | CC(C)(CC(O)(Cc1cc2ccccc2[nH]1)C(F)(F)F)c1cc(Br)cc2c1OCC2 (racemic) | 88% | 45 nM | 99% | 32 nM | 415 nM | 585 nM | 16 nM | 
19 | C[C@@H]1C[C@H]2[C@@H]3CCC4=CC(=O)C=C[C@]4(C)[C@@]3(F)[C@@H](O)C[C@]2(C)[C@@]1(O)C(=O)CO [DEXAMETHASONE] |  |  |  |  | > 2000 nM |  |  | 
